Source: ChEMBL document CHEMBL2203099, “Identification of a crucial amino acid in the helix position 6.51 of human tachykinin neurokinin 1 and 3 receptors contributing to the insurmountable mode of antagonism by dual NK₁/NK₃ antagonists” (J Med Chem, 2012)
Positions count from the first letter of the chain named. The source made the active and inactive calls. The calls are words filed in the database; no cut-off is given here.

Legend:
Gerbillinae = assay: Inhibition of foot tapping response in po dosed gerbil; assay type: functional
[1] = tested on: T1, Neuromedin-K receptor (Homo sapiens), P29371 [Y315F]; assay: Antagonist activity at human NK3 Y315F6.51 mutant expressed in HEK293 cells assessed as decrease in [MePhe7]NKB-induced [3H]IP accumulation at 10 nM after 20 mins; assay type: functional, cell-based
T1 sequence (whole entry): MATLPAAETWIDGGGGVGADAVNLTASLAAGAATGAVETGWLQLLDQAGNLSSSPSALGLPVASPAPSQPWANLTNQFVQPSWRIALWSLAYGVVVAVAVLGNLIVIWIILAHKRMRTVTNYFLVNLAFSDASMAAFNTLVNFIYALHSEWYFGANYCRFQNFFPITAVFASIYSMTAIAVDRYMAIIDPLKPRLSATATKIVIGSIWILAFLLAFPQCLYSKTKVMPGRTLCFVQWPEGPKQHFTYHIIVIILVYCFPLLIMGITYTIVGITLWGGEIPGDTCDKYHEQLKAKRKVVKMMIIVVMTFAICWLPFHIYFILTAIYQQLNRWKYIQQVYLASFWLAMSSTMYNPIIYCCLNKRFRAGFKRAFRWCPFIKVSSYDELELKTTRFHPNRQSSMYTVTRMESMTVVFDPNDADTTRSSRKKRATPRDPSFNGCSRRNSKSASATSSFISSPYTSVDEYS

HEK293 [2] = assay: Selectivity ratio of Ki for human NK3 H316W mutant expressed in HEK293 cells to Ki for wild type human NK3 receptor expressed in HEK293 cells; assay type: cell-based
HEK293 [3] = assay: Selectivity ratio of Ki for human NK3 Y247F mutant expressed in HEK293 cells to Ki for wild type human NK3 receptor expressed in HEK293 cells; assay type: cell-based
Substance-P receptor [4] = molecular target: Substance-P receptor (Homo sapiens, UniProt P25103); assay: Displacement of radioligand [3H]SP from wild type human NK1 receptor expressed in HEK293 cells; assay type: cell-based
Procedure, shortened: (§1)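 Membranes from transiently transfected HEK293 cells, 2.5 μg protein/well, in 50 mM HEPES pH 7.4 with 3 mM MnCl2, phosphoramidon, leupeptin and 0.04% BSA. 10 competitor concentrations (0.0003–10 μM), 90 min at rt. Nonspecific binding with 10 μM NK1 antagonist. Filtration, then scintillation counting. Ki by Cheng–Prusoff. Three experiments, each in duplicate.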

Neuromedin-K receptor [5] = molecular target: Neuromedin-K receptor (Homo sapiens, UniProt P29371, Y247F); assay: Displacement of radioligand [3H]osanetant at human NK3 Y247F mutant expressed in HEK293 cells; assay type: cell-based
HEK293 [6] = assay: Selectivity ratio of Ki for human NK3 H316F mutant expressed in HEK293 cells to Ki for wild type human NK3 receptor expressed in HEK293 cells; assay type: cell-based
Neuromedin-K receptor [7] = molecular target: Neuromedin-K receptor (Homo sapiens, UniProt P29371, H316W); assay: Displacement of radioligand [3H]osanetant at human NK3 H316W mutant expressed in HEK293 cells; assay type: cell-based
[8] = tested on: T2, Neuromedin-K receptor (Homo sapiens), P29371 [Y247F]; assay: Noncompetitive inhibition at human NK3 Y247F5.38 mutant expressed in HEK293 cells assessed as decrease in [MePhe7]NKB-induced [3H]IP accumulation after 20 mins; assay type: cell-based
T2 sequence (whole entry): T1 sequence (whole entry) with Y247F, F315Y
Procedure, shortened: (§2)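 HEK293 cells transiently expressing human NK3 WT or mutant, labeled with myo-[³H]inositol in LiCl buffer. Antagonist preincubated 20 min at 37 °C, then [MePhe⁷]NKB (0.01 nM–1 μM) added for 45 min at 37 °C. [³H]IP read by SPA beads. Schild analysis of EC50 shift and Emax depression across increasing antagonist concentrations gives pA2, slope and mode of antagonism.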

Neuromedin-K receptor [9] = molecular target: Neuromedin-K receptor (Homo sapiens, UniProt P29371, Y247W); assay: Displacement of radioligand [3H]osanetant at human NK3 Y247W mutant expressed in HEK293 cells; assay type: cell-based
[10] = tested on: T1, Neuromedin-K receptor (Homo sapiens), P29371 [Y315F]; assay: Noncompetitive inhibition at human NK3 Y315F6.51 mutant expressed in HEK293 cells assessed as decrease in [MePhe7]NKB-induced [3H]IP accumulation after 20 mins; assay type: cell-based; procedure, shortened: as §2
Substance-P receptor [11] = molecular target: T3, Substance-P receptor (Homo sapiens, UniProt P25103, F264Y); assay: Partial noncompetitive inhibition of human F264Y6.51 mutant expressed in HEK293 cells assessed as decrease in SP1-induced [3H]IP accumulation after 20 mins; assay type: cell-based; conditions: read-out: pA2 (converted)
Neuromedin-K receptor [12] = molecular target: Neuromedin-K receptor (Homo sapiens, UniProt P29371, H316F); assay: Displacement of radioligand [3H]osanetant at human NK3 H316F mutant expressed in HEK293 cells; assay type: cell-based
Substance-P receptor [13] = molecular target: T3, Substance-P receptor; assay: Displacement of radioligand [3H]SP from human NK1 F264Y6.51 mutant expressed in HEK293 cells; assay type: cell-based; procedure, shortened: as §1
HEK293 [14] = assay: Selectivity ratio of Ki for human NK3 Y247W mutant expressed in HEK293 cells to Ki for wild type human NK3 receptor expressed in HEK293 cells; assay type: cell-based
[15] = tested on: T4, Neuromedin-K receptor (Homo sapiens), P29371 [H316W]; assay: Antagonist activity at human NK3 H316W6.52 mutant expressed in HEK293 cells assessed as decrease in [MePhe7]NKB-induced [3H]IP accumulation after 20 mins; assay type: functional, cell-based; procedure, shortened: as §2
T4 sequence (whole entry): T1 sequence (whole entry) with F315Y, H316W

T3 sequence (P25103 whole entry F264Y): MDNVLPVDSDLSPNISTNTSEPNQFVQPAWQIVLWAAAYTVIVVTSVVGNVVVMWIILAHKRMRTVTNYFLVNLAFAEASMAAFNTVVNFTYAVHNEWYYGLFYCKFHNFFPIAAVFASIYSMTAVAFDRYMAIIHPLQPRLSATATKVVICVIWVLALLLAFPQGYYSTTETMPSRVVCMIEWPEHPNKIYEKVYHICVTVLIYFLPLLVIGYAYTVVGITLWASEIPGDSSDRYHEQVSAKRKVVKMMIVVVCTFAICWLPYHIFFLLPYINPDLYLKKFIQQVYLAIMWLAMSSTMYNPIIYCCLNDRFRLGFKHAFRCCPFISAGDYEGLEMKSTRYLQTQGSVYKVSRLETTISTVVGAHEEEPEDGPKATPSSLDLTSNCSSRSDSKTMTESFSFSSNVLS
Chain of Neuromedin-K receptor (Homo sapiens, UniProt P29371, Y247W) (P29371 whole entry Y247W): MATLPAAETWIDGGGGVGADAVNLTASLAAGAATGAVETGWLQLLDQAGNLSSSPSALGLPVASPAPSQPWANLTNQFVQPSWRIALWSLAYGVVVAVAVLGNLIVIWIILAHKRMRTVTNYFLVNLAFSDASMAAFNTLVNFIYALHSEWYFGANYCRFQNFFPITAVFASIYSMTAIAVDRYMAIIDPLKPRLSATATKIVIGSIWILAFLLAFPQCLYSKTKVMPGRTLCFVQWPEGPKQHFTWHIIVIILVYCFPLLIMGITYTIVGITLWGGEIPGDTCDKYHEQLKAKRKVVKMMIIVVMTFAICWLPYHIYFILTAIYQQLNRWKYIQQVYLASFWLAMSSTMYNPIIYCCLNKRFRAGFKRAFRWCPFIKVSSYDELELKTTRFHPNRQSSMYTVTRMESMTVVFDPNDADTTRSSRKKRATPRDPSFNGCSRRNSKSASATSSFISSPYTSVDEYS
Chain of Neuromedin-K receptor (Homo sapiens, UniProt P29371, H316F) (P29371 whole entry H316F): as the sequence (P29371 whole entry Y247W) above, with W247Y, H316F counted along it
Chain of Substance-P receptor (Homo sapiens, UniProt P25103) (P25103 whole entry): as the sequence (P25103 whole entry F264Y) above, with Y264F counted along it
Chain of Neuromedin-K receptor (Homo sapiens, UniProt P29371, Y247F) (P29371 whole entry Y247F): as the sequence (P29371 whole entry Y247W) above, with W247F counted along it
Chain of Neuromedin-K receptor (Homo sapiens, UniProt P29371, H316W) (P29371 whole entry H316W): as the sequence (P29371 whole entry Y247W) above, with W247Y, H316W counted along it

In the case of `Cc1cc(F)ccc1-c1cc(N2CC[C@H](O)[C@H]2CO)ncc1N(C)C(=O)C(C)(C)c1cc(C(F)(F)F)cc(C(F)(F)F)c1`, the ED50 (Gerbillinae) is reported as 0.4 mg/kg, the Activity [1] is reported as “Active” and the Ratio Ki (HEK293 [2]) is reported as 693. It also gave a Ratio Ki (HEK293 [3]) of 1.3, a Ki (Substance-P receptor [4]) of 0.7 nM and a Ki (Neuromedin-K receptor [5]) of 3.9 nM. The Ratio Ki (HEK293 [6]) was 4.3, the Ki (Neuromedin-K receptor [7]) was 2010 nM and the inhibition [8] was “Active”. The Ki (Neuromedin-K receptor [9]) was 3.4 nM, the inhibition [10] was “Active” and the Kb (Substance-P receptor [11]) was 28.8 nM. For the same molecule, the Ki (Neuromedin-K receptor [12]) was 12.5 nM, the Ki (Substance-P receptor [13]) was 1.1 nM and the Ratio Ki (HEK293 [14]) was 1.2. For the same molecule, the Activity [15] was “inactive”.
